Laboratory results taken from the RNAGym collection of RNA variant scans (doi:10.1126/science.aae0568).
Fewer inactive variants are shown than the library holds.

B1: tRNA (parent)
chain: GUUCCGUUGGCGUAAUGGUAACGCGUCUCCCUCCUAAGGAGAAGACUGCGGGUUCGAGUCCCGUACGGAACG

Variants of: B1
Assay: yeast fitness relative to wild type (ratio to wild type); higher = fitter; tRNA-Arg(CCU), competitive growth, 37 C, YPD
Procedure, shortened: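 A pool of Saccharomyces cerevisiae strains, each with a tRNA-Arg(CCU) gene variant at the native genomic locus, was competed in YPD at 37°C for 24 hours across six parallel replicates. The variants had been chemically synthesised at a 3% per-site mutation rate over 69 sites, and gene amplicons before and after competition were read by 100-nucleotide paired-end sequencing. Darwinian fitness relative to wild type rested on changes in genotype frequencies. Genotypes required ≥ 100 starting reads, and estimates < 0.5 were set to 0.5.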

Variant	yeast fitness
U3A A37U C66A	≤ 0.5
U3A A15U G23C C27U G52A	0.64
U3A A21G C66U A70C	0.794
U2G U13A C22U U54A C61G A69C	≤ 0.5
U3A C4U G25C G58C	≤ 0.5
U2G U26A U54A	≤ 0.5
U3A A36G	0.868
U3A A15C U16C C66U	≤ 0.5
U3A C4A U16A C30G U53C C66U A70G	≤ 0.5
U3A A14C A37C	≤ 0.5
U3A A20U C49U	0.531
U3A C4A A20C C29A	≤ 0.5
U3A A14G C24G C29A G50C A57C	≤ 0.5
U3A A15C U47C	≤ 0.5
U2G G9C A36U A45C	≤ 0.5
U2G G9C G12A A42C C46A U64C	≤ 0.5
U3A C11G C31G C62A	≤ 0.5
U3A C4A U16A C30G U53C C66A	≤ 0.5
U3A C11G A14C C24G C31A	≤ 0.5
U3A C11G A14C C24G	0.653
U3A A69C	0.919
U3A A37C A45C	0.6
U2G G9C	0.755
U2G G12A G41C A57U	≤ 0.5

Variant	yeast fitness
U3A A40G A57C A69C	≤ 0.5
U3A A14G G23C A65C	≤ 0.5
U2G U8C U26C G56A	≤ 0.5
U3A A36G A70C	0.991
U3A C11U A20C U32A C62U G63A	≤ 0.5
U2G U13G U16C	≤ 0.5
U3A A37G A42G G50A C55U U64C	≤ 0.5
U2G U13A G58A	0.585
U3A C5A G6C A15G U16A U26G	0.512
U3A C11G G41C	0.61
U3A A20G G44A C49A U59A	≤ 0.5
U2G G10A G50A	≤ 0.5
U3A C11G A40G U53G G68C	0.654
U2G U3G C11U G52C C55G A70G	≤ 0.5
U3A A15G U19A G41A	≤ 0.5
U2G G6A U53G U54G C55A	≤ 0.5
U3A A15U U28G C55A A70U	0.779
U3A A14G G23C A70C	0.573
U2G U28G G68C	≤ 0.5
U3A A14U C46U U53A	≤ 0.5
U2G G51A	0.805
U3A A45U C46G G52A G68C	≤ 0.5
U3A A21C C24G C62G A70G	≤ 0.5
U3A C4A U8C C29G A37C A70C	≤ 0.5

Variant	yeast fitness
U3A C4U C11U G48C	0.532
U2G U32C	0.867
U2G U32G	0.68
U3A C11G G17C C24G C46A A65U	≤ 0.5
U3A A15U	0.695
U2G G9A C22A C24A A43C	≤ 0.5
U2G U19A U53C G67A	0.563
U3A C11U C29A A42G	0.629
U2G G6A C49G	≤ 0.5
U3A A70U	0.86
U3A A70C	0.988
U2G G25U A65U	0.532
U3A C4A U8C C29G C33G A42G G48A	≤ 0.5
U2G G58C	0.755
U2G G58A	1.16
U3A C11G G17C C24G C46A	≤ 0.5
U3A A20G C24U C55G C61U	≤ 0.5
U3A C11G G23C	0.501
U3A C5U U28A G58A	0.5
U3A C22G C24U G39A	≤ 0.5
U3A A42C C61A	≤ 0.5
U2G G17A C33G G39C C55U	≤ 0.5
U3A C5A A65U	≤ 0.5
U2G G6A C22U C27U A36U C60G	≤ 0.5

Variant	yeast fitness
U3A C4U U7A C24U C60U	≤ 0.5
U3A C5A C66U	≤ 0.5
U3A A40U G56A	≤ 0.5
U2G G9C A15G G48C G51A	≤ 0.5
U3A A43C C46A G48C	0.57
U3A C22G C27G U59G A69G	≤ 0.5
U2G U13A U16A C29G	≤ 0.5
U2G G9A U16G C62U U64C	≤ 0.5
U3A A21C A36U	≤ 0.5
U3A C4U C11A U53A A65U	≤ 0.5
U3A C11U A69U	0.627
U2G U28A C33U C46G	≤ 0.5
U3A C11U C29A A42G A57C	≤ 0.5
U3A A15G U35C G52A	0.525
U3A C22G G48A	0.544
U2G G41C	0.818
U3A C11A C33U A37U G39C	≤ 0.5
U2G U7G C60U C61A G67C	≤ 0.5
U3A C5U G18C U54A G56A A70G	≤ 0.5
U3A C22G C29G C46U A70U	≤ 0.5
U3A C5G C46G U53A	0.527
U3A C4U G44C	0.638
U3A C5U	0.85
U2G U35A A40U A57U	≤ 0.5

Variant	yeast fitness
U3A A42G U53A	≤ 0.5
U3A C5G A21U	0.539
U3A A21U C49A	≤ 0.5
U3A A21G C33G C34G	≤ 0.5
U3A C5U C62A	≤ 0.5
U2G U26C C49U C55A	≤ 0.5
U3A C4G U8A G50A A57C A70U	0.548
U3A A21C A36U G58A	≤ 0.5
U3A C4U C29G	≤ 0.5
U2G G25C G52A	≤ 0.5
U2G U26G	0.693
U2G U26A	0.828
U3A A21U U28A A42C A57G C66A	≤ 0.5
U3A A37C A43C	≤ 0.5
U2G U7C U28A	≤ 0.5
U2G G12U	1.15
U2G G44A	0.849
U3A C4U U7A C24U A42U G58A C62U G63A	≤ 0.5
U2G G44A G51C	≤ 0.5
U2G U32G A42U	≤ 0.5
U2G G38A G52C C61A	0.555
U3A A40G C55G	0.813
U3A A40G C49U	0.54
U2G G44C C60U A69G	≤ 0.5

Variant	yeast fitness
U3A A45G G67C	0.628
U2G U13G A57G	0.538
U2G U7G U16C C34U	≤ 0.5
U3A A36G G56A A65C A69C	≤ 0.5
U2G G44A G51C A65U	≤ 0.5
U2G G12A G41C	0.596
U3A A36U U53G	0.619
U3A C22G C29U	0.55
U3A C4G G9A C11G U53A C66U	≤ 0.5
U2G U53A	0.532
U3A C11G C22A C33G	≤ 0.5
U2G U28A U32C C49G G52A	≤ 0.5
U2G G48A C60G	0.541
U3A C5G C29G A36C C49U U53G	≤ 0.5
U3A A57C	0.714
U3A A20G A36C G51C	≤ 0.5
U2G G10C A65C	≤ 0.5
U2G G12A C31G C33G A40U G52A C60G C62U	≤ 0.5
U2G U64C	0.841
U2G G6A C27U A36U C61U C62G	≤ 0.5
U3A A20G A43U C55G C61U	≤ 0.5
U2G G12C A20U C33U A37U A57U	≤ 0.5
U2G G9C A20G A42C A43G C46G C49U A69C	≤ 0.5
U2G G9A U59A	≤ 0.5

Variant	yeast fitness
U3A A43U C49U	0.69
U2G G9C G12A A42C C46A A65U	0.577
U3A A20G G56A	0.707
U2G U19A C66U	0.606
U3A C5A C29A G68A	≤ 0.5
U2G G9A G41A	≤ 0.5
U3A A15U C34U G48A C60U	≤ 0.5
U2G G41C A65C	0.534
U2G U3G C29G C30G C46G	≤ 0.5
U2G G48A G58C C61A	≤ 0.5
U3A C4G U59A A65C A70C	≤ 0.5
U3A C11G A14C C62U G63A	≤ 0.5
U3A C5A G12C G25A C30U	≤ 0.5
U3A C5G A21U C22U U32A C49G	0.599
U2G G9C G12A A20G A42C C46G C49U A69C	≤ 0.5
U3A C5U C22G U53G	≤ 0.5
U3A A20C U32A	≤ 0.5
U3A C11U A37U G41A G52C A57C	≤ 0.5
U3A A40U A70G	0.597
U3A A21G A45G A69C	0.726
U2G G18A A21G G25A G51C	≤ 0.5
U3A A14U A57U	≤ 0.5
U2G U26A A43G G44C U53C	≤ 0.5
